For assay [1], the target named is T1, Sialidase (Clostridium perfringens) (UniProt P10481).
T1 sequence (whole entry): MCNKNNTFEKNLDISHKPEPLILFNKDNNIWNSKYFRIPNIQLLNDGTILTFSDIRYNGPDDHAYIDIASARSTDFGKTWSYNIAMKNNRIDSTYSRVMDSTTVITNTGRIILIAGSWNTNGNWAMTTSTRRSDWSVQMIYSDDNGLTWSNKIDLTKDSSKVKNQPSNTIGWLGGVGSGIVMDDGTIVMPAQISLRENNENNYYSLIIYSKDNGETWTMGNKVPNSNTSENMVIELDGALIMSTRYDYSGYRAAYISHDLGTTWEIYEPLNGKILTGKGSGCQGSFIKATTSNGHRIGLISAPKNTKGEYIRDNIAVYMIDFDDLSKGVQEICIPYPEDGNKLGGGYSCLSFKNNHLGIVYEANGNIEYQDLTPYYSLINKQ
Nature of the assay: (§1) Inhibition of Clostridium perfringens neuraminidase assessed as inhibition of 4-MU-NANA hydrolysis after 10 mins by spectrofluorimetry. Put shortly: (§2)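 Enzyme at 0.05 U/mL in 0.04 M sodium acetate pH 5.0 with compound (DMSO stock diluted in buffer) and 4-MU-NANA (1 mM stock); 10 min at 37 °C. Stopped with 0.1 M glycine–NaOH pH 10.4; 4-methylumbelliferone read at ex 360/em 440 nm. IC50 from regression, mean ± SD of three replicates.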

In assay [2] the target is T2, Sialidase (Clostridium perfringens, UniProt P10481).
T2 sequence (P10481 whole entry): T1 sequence (whole entry)
The description is as §1. In short, it runs like this:
as §2

Assay [3] deals with Sialidase (Vibrio cholerae serotype O1 (strain ATCC 39315 / El Tor Inaba N16961), UniProt P0C6E9). Nature of the assay: Inhibition of Vibrio cholerae neuraminidase assessed as inhibition of 4-MU-NANA hydrolysis after 30 mins by spectrofluorimetry. Put shortly:
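V. cholerae enzyme (8.3 U) with compound in 50 mM MES, 6 mM CaCl2, pH 5.6, pre-incubated 30 min at 37 °C with shaking. 4-MU-NANA added at 25 µM final, 30 min at 37 °C, then quenched with 0.25 M glycine pH 10.0. Read at ex 360/em 440 nm, blank-corrected, expressed as % of no-inhibitor control, at least triplicate.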

Assay [4] has as its target T2, Sialidase. Briefly: Noncompetitive inhibition of Clostridium perfringens neuraminidase. In short, it runs like this:
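Kinetics run in acetate-buffer 4-MU-NANA fluorometric assay without stop solution, product read immediately at ex 360/em 440 nm across substrate and inhibitor concentrations. Mode assigned from Lineweaver–Burk and Dixon plots; Ki from x-axis intersection of lines.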

Assay [5] has as its target T1, Sialidase (Clostridium perfringens). Briefly: Reversible inhibition of Clostridium perfringens neuraminidase at 10 times IC50 pre-incubated for 15 mins by spectrofluorimetry. Put shortly:
(§3)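 Reversibility by jump dilution: enzyme pre-incubated 15 min with compound at 100-fold assay enzyme level (0.125 U/mL), then diluted 1/100 into acetate buffer with substrate. Progress curves of fluorescence over 30 min compared with enzyme pre-incubated and diluted without compound.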

The target is the same in assay [6]. Nature of the assay: Reversible inhibition of Clostridium perfringens neuraminidase at 0.1 times IC50 pre-incubated for 15 mins by spectrofluorimetry. In short, it runs like this: as §3
For assay [7] the target is unchanged. Nature of the assay: Inhibition of Clostridium perfringens neuraminidase at 10 times IC50 by spectrofluorimetry. In short, it runs like this:
as §3

The target is the same in assay [8]. Nature of the assay: Inhibition of Clostridium perfringens neuraminidase at 0.1 times IC50 by spectrofluorimetry. Put shortly:
as §3

The target is the same in assay [9]. Briefly: Noncompetitive inhibition of Clostridium perfringens neuraminidase by Lineweaver-Burke plot analysis.
Assay [10] shares this target. Nature of the assay: Noncompetitive inhibition of Clostridium perfringens neuraminidase by Dixon plot analysis. Put shortly: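 Dixon plots of 1/v against [I] at each substrate concentration, rates from unquenched fluorometric 4-MU-NANA hydrolysis (ex 360/em 440 nm); Ki read from the x-axis value where lines intersect.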
Assay [11] deals with Vibrio cholerae. Nature of the assay: Antibacterial activity against Vibrio cholerae 16961 at 3 to 10 ug/ml after 24 hrs. Type of assay: functional, organism-based.
Assay [12] relates to Vibrio cholerae. Nature of the assay: Antibacterial activity against Vibrio cholerae 16961 infected in human HeLa cells assessed as inhibition of bacterial adherence to host cell at 3 to 10 ug/ml pre-incubated for 1 hr before infection measured after 30 mins of infection by Giemsa staining. Type of assay: functional, organism-based.

Active and inactive are the calls of the source. The calls are words filed in the database; no cut-off is given here.

Chain of Sialidase (Vibrio cholerae serotype O1 (strain ATCC 39315 / El Tor Inaba N16961), UniProt P0C6E9) (P0C6E9 whole entry, one chain of several): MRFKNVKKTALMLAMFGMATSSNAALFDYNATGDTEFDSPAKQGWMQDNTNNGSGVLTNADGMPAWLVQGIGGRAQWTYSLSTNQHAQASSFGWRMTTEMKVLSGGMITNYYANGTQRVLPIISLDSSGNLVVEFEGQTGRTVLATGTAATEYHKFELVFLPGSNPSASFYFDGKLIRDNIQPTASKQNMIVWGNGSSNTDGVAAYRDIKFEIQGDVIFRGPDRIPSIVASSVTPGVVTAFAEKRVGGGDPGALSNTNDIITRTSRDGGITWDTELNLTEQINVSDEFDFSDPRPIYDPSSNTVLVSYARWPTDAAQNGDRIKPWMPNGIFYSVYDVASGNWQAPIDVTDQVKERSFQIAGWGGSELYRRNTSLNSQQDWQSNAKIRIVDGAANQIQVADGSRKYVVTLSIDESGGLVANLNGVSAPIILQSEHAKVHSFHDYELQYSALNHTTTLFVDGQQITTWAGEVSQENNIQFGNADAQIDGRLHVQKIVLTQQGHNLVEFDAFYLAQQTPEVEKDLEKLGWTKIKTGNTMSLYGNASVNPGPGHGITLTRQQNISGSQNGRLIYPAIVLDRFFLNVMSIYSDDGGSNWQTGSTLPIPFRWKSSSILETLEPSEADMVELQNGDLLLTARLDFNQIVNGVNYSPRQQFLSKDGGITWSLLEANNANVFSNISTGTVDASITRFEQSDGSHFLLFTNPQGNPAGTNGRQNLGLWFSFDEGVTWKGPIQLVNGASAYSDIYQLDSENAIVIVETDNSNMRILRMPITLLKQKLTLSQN

By IC50 is commonly meant the concentration that gives 50% inhibition. As usually defined, the Ki is the equilibrium dissociation constant of an inhibitor or competing ligand from its target. The term inhibition denotes the relative decrease from the control value, in per cent. Consider `CC(C)=CCc1cc2c(cc1O)OC[C@H]1c3ccc(O)cc3O[C@@H]21` [CALOPOCARPIN], for which, in [1], the Activity entry is “Dose-dependent effect”. In addition, the results for the IC50 in assay [2] and in assay [3] were 1570 nM and 7550 nM, respectively. Besides, the Ki in [4] amounted to 2090 nM. Further, the inhibition entry in assay [5], in [6], in assay [9] and in [10] was “Active” throughout. The inhibition in assay [7] was determined as 91%; in assay [8], 9%. For the same compound, in [11], the result was inactive. Further, in assay [12], the result was Active.

The values are drawn from ChEMBL document CHEMBL1157932, “Prenylated pterocarpans as bacterial neuraminidase inhibitors” (Bioorg Med Chem, 2010).
